Reference: ChEMBL document CHEMBL1124386, “Selective thyromimetics. Cardiac-sparing thyroid hormone analogues containing 3'-arylmethyl substituents” (J Med Chem, 1989)
Converted amounts (≈) assume the structure as drawn. The source made the active and inactive calls. The calls are words filed in the database; no cut-off is given here.

Legend:
Rattus norvegicus [1] = assay: Potency for induction of GPDH (mitochondrial cytochrome C3-phosphoglycerate oxidoreductase) was measured 48 hr after single im injection relative to T3 in heart; I=inactive after 2 daily doses of 50 mg/kg; type: functional, organism-based; parameters: dose 50 mg/kg
Rattus norvegicus [2] = assay: Percent increase in oxygen consumption after seven daily doses in mg/kg increase of test compound given perorally; I=inactive after 2 daily doses of 50 mg/kg; type: functional, organism-based; parameters: dose 50 mg/kg
Summary of the method: (§1)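 Euthyroid rats given seven daily doses, intramuscular or oral, by line; whole-body oxygen consumption measured as percent increase in metabolic rate.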

[3] = Partition coefficient at 25 degree Celsius in octanol/aqueous buffer at pH 6.02; type: physicochemical
[4] = target: T1, Thyroid hormone receptor beta (Rattus norvegicus) (UniProt P18113); assay: Binding affinity to the receptor was determined in nuclei of heart in vivo 1 hour after intravenous administration relative to 3,5,3' triiodothyronine receptor
T1 sequence (whole entry): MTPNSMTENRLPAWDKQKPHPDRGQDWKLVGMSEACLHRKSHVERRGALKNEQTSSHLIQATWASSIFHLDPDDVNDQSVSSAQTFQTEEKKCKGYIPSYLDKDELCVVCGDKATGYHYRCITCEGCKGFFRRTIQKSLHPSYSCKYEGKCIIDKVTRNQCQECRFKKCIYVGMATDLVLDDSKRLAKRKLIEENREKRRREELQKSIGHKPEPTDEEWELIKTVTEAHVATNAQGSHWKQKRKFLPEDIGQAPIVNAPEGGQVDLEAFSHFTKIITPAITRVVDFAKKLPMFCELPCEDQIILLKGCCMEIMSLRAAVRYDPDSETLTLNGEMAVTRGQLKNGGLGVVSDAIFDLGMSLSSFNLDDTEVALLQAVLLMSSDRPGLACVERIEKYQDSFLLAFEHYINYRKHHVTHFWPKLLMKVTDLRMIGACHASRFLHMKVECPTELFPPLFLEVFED

[5] = Aqueous solubility at 37 degree Celsius at pH 7.38; type: physicochemical
Summary of the method: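 Solubility in aqueous medium at 37 °C, pH 7.38; given in units of ×10^5 mol/L.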

Rattus norvegicus [6] = assay: Potency for induction of GPDH (mitochondrial cytochrome C3-phosphoglycerate oxidoreductase) was measured 48 hours after single intramuscular injection relative to T3 in liver; type: functional
Rattus norvegicus [7] = assay: Percent increase in oxygen consumption in dose-mg/Kgfter seven daily doses of test compound given intramuscularly, at a conc of 3.3 mg/kg; type: functional; conditions: route intramuscular; summary of the method: as §1
[8] = target: T1, Thyroid hormone receptor beta (Rattus norvegicus); assay: Binding affinity to the receptor was determined in nuclei of liver In vivo 1 hour after intravenous administration relative to T3; type: organism-based
[9] = Selectivity, ratio between relative ID50 in liver and heart
Summary of the method: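 Liver/heart selectivity in rats, calculated as (relative ID50)liver divided by (relative ID50)heart, from in vivo nuclear binding 1 h after intravenous dosing.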

[10] = target: T1, Thyroid hormone receptor beta (Rattus norvegicus); assay: Binding affinity to the receptor was determined in isolated nuclei of heart(In vitro) relative to T3
[11] = Binding affinity to the thyroid hormone receptor was determined in vitro in isolated nuclei of rat liver relative to 3,5,3' triiodothyronine; type: tissue-based
[12] = target: T1, Thyroid hormone receptor beta (Rattus norvegicus); assay: In vivo binding affinity to the receptor was determined in nuclei of heart 1 h after intravenous administration relative to 3,5,3' triiodothyronine receptor
[13] = target: T1, Thyroid hormone receptor beta (Rattus norvegicus); assay: Binding affinity to the receptor was determined in isolated nuclei of liver in vitro relative to 3,5,3' triiodothyronine receptor
Rattus norvegicus [14] = assay: Potency for induction of GPDH (mitochondrial cytochrome C3-phosphoglycerate oxidoreductase) was measured relative to T3 in heart; I=inactive after 2 daily doses of 50 mg/kg; type: functional, organism-based; parameters: dose 50 mg/kg
Rattus norvegicus [15] = assay: Percent increase in oxygen consumption after seven daily oral doses of 5 mg/kg in euthyroid rats
[16] = target: T1, Thyroid hormone receptor beta (Rattus norvegicus); assay: Binding affinity to the receptor was determined in vitro in isolated nuclei of rat liver relative to T3; type: tissue-based
[17] = target: T1, Thyroid hormone receptor beta (Rattus norvegicus); assay: In vitro binding affinity to the receptor was determined in isolated nuclei of heart relative to T3; type: functional
Rattus norvegicus [18] = assay: Percent increase in oxygen consumption after seven daily doses of test compound given intramuscularly, with the concentration of compound at 10 mg/kg; type: functional; conditions: route intramuscular; summary of the method: as §1
Rattus norvegicus [19] = assay: Percent increase in oxygen consumption after seven daily doses of test compound given perorally, with value in braces indicating the concentration of compound at 5 mg/kg; type: functional; conditions: route oral; summary of the method: as §1
Rattus norvegicus [20] = assay: Percent increase in oxygen consumption after seven daily doses of test compound given intramuscularly, at a conc of 3.3 mg/kg; type: functional; conditions: route intramuscular; summary of the method: as §1
Rattus norvegicus [21] = assay: Percent increase in oxygen consumption after seven daily doses of test compound given perorally; I=inactive after 2 daily doses of 50 mg/kg; type: functional, organism-based; parameters: dose 50 mg/kg; summary of the method: as §1
[22] = test system: Thyroid hormone receptor (Rattus norvegicus); assay: Binding affinity to thyroid hormone receptor, relative to 3,5,3' triiodothyronine receptor, in isolated nuclei of heart
Rattus norvegicus [23] = assay: Percent increase in oxygen consumption after seven daily doses of test compound given intramuscularly, ata conc of 3.3 mg/kg; type: functional; conditions: route intramuscular; summary of the method: as §1
Rattus norvegicus [24] = assay: Percent increase in oxygen consumption after seven daily doses of test compound given perorally, with concentration of compound at 5 mg/kg; type: functional; conditions: route oral; summary of the method: as §1
Rattus norvegicus [25] = assay: In vivo binding affinity for 3,5,3'' triiodothyronine receptor of heart nuclei 1 hr after intravenous administration; type: organism-based
[26] = partition coefficient at 25 degree Celsius in octanol/aqueous buffer at pH 6.02; type: physicochemical
Rattus norvegicus [27] = assay: In vivo binding affinity for 3,5,3' triiodothyronine receptor of liver nuclei 1 hour after intravenous administration; type: organism-based
Rattus norvegicus [28] = assay: Percent increase in oxygen consumption after seven daily doses of test compound given intramuscularly, with concentration of compound at 20 mg/kg; type: functional; conditions: route intramuscular; summary of the method: as §1
Rattus norvegicus [29] = assay: Percent increase in oxygen consumption after seven daily doses of test compound given perorally, with concentration of compound; I=inactive after 2 daily doses of 5o mg/kg; type: functional, organism-based; summary of the method: as §1
Rattus norvegicus [30] = assay: Potency for induction of GPDH (mitochondrial cytochrome C 3-phosphoglycerate oxidoreductase) was measured 48 hr after single im injection relative to T3 in heart; LM=low maximal response after 2 daily doses of 50 mg/kg; type: functional, organism-based; parameters: dose 50 mg/kg; conditions: filed as partial agonist
Rattus norvegicus [31] = assay: Potency for induction of GPDH (mitochondrial cytochrome C3-phosphoglycerate oxidoreductase) was measured 48 hours after single intramuscular injection relative to […] in liver; type: functional
Rattus norvegicus [32] = assay: Percent increase in oxygen consumption after seven daily doses of test compound given perorally, with concentration of compound at 0.04 mg/kg; type: functional; conditions: route oral; summary of the method: as §1
Rattus norvegicus [33] = assay: Potency for induction of GPDH (mitochondrial cytochrome C3-phosphoglycerate oxidoreductase) was measured 48 hours after single intramuscular injection relative to T3 in heart; type: functional
Rattus norvegicus [34] = assay: Percent increase in oxygen consumption after seven daily doses of test compound given intramuscularly, with the concentration of compound at 0.1 mg/kg; type: functional; conditions: route intramuscular; summary of the method: as §1
Rattus norvegicus [35] = assay: Percent increase in oxygen consumption after seven daily doses of test compound given perorally, with concentration of compound at 0.1 mg/kg; type: functional; conditions: route oral; summary of the method: as §1
Rattus norvegicus [36] = assay: Percent increase in oxygen consumption after seven daily doses of test compound given perorally, with concentration of compound at 5.3 mg/kg; type: functional; conditions: route oral; summary of the method: as §1

In the case of `N[C@@H](Cc1cc(I)c(Oc2ccc(O)c(Cc3ccc(O)nc3)c2)c(I)c1)C(=O)O`, the “Relative ED50” value (Rattus norvegicus [1]) is reported as “inactive”, the Increase (Rattus norvegicus [2]) is reported as “inactive” and the logD [3] is reported as 1.01. The Relative ID50 [4] was 0.2, the solubility [5] was 10 µM (≈ 6.32 µg/mL) and the “Relative ED50” value (Rattus norvegicus [6]) was 1.7. It also gave an Increase (Rattus norvegicus [7]) of 19%, a Relative ID50 [8] of 10 and a Ratio [9] of 50. The Relative IC50 [10] was 2.7 and the Relative IC50 [11] was 2.3.

With `O=C(O)CCCc1cc(Br)c(Oc2ccc(O)c(Cc3ccc(O)nc3)c2)c(Br)c1` the Relative ID50 [12] was 0.26, the Relative IC50 [13] was 21.7 and the “Relative ED50” value (Rattus norvegicus [6]) was 0.69. For the same compound, the “Relative ED50” value (Rattus norvegicus [14]) was “inactive”, the Increase (Rattus norvegicus [15]) was 19% and the Relative IC50 [11] was 21.7.

With `Cc1cc(CC(N)C(=O)O)cc(C)c1Oc1ccc(O)c(Cc2ccc(O)nc2)c1` (centres undefined) the “Relative ED50” value (Rattus norvegicus [1]) was “inactive”, the Relative IC50 [16] was 0.083 and the Relative IC50 [17] was 0.14. The Increase (Rattus norvegicus [18]) was 28%, the “Relative ED50” value (Rattus norvegicus [6]) was 1.1 and the Increase (Rattus norvegicus [19]) was 18%.

With `N[C@@H](Cc1cc(I)c(Sc2ccc(O)c(Cc3ccc(O)nc3)c2)c(I)c1)C(=O)O` the “Relative ED50” value (Rattus norvegicus [1]) was “inactive”, the Increase (Rattus norvegicus [20]) was 26% and the “% increase O2 consumption” value (Rattus norvegicus [21]) was “inactive”. For the same compound, the “Relative ED50” value (Rattus norvegicus [6]) was 16.6, the Relative IC50 [22] was 19.4 and the Relative IC50 [11] was 14.8.

For `N[C@@H](Cc1cc(Br)c(Oc2ccc(O)c(Cc3ccc(O)nc3)c2)c(Br)c1)C(=O)O`, the “Relative ED50” value (Rattus norvegicus [1]) was “inactive”, the Increase (Rattus norvegicus [23]) was 32% and the solubility [5] was 33 µM (≈ 17.8 µg/mL). For the same compound, the Increase (Rattus norvegicus [24]) was 31%, the “Relative ED50” value (Rattus norvegicus [6]) was 6.9 and the Relative ID50 (Rattus norvegicus [25]) was 0.3. For the same compound, the logD [26] was 0.7, the Relative IC50 [22] was 1.8 and the Relative ID50 (Rattus norvegicus [27]) was 23. The Relative IC50 [11] was 2.

With `O=C(O)Cc1cc(Br)c(Oc2ccc(O)c(Cc3ccc(O)nc3)c2)c(Br)c1` the “Relative ED50” value (Rattus norvegicus [1]) was “inactive”, the Increase (Rattus norvegicus [28]) was 21% and the “% increase O2 consumption” value (Rattus norvegicus [29]) was “inactive”. The “Relative ED50” value (Rattus norvegicus [6]) was 2 and the Relative IC50 [11] was 3.

With `N[C@@H](Cc1cc(Cl)c(Oc2ccc(O)c(Cc3ccc(O)nn3)c2)c(Cl)c1)C(=O)O` the “Relative ED50” value (Rattus norvegicus [30]) was “Partial agonist”, the “Relative ED50” value (Rattus norvegicus [31]) was 25 and the Relative IC50 [22] was 0.8. It also gave an Increase (Rattus norvegicus [32]) of 15% and a Relative IC50 [11] of 0.48.

With `N[C@@H](Cc1cc(Br)c(Oc2ccc(O)c(Cc3ccc(O)nn3)c2)c(Br)c1)C(=O)O` the “Relative ED50” value (Rattus norvegicus [33]) was less than 0.1, the Increase (Rattus norvegicus [34]) was 20% and the Increase (Rattus norvegicus [35]) was 20%. The “Relative ED50” value (Rattus norvegicus [6]) was 18 and the Relative IC50 [11] was 0.9.

For `N[C@@H](Cc1cc(Br)c(Sc2ccc(O)c(Cc3ccc(O)nc3)c2)c(Br)c1)C(=O)O`, the Increase (Rattus norvegicus [36]) was 16%, the “Relative ED50” value (Rattus norvegicus [30]) was “Partial agonist” and the “Relative ED50” value (Rattus norvegicus [31]) was 14.5. The Relative IC50 [22] was 10.2 and the Relative IC50 [11] was 9.8.
